From ChEMBL document CHEMBL1128248, “C-9 and N-substituted analogs of cis-(3aR)-(-)-2,3,3a,4,5,9b-hexahydro-3- propyl-1H-benz[e]indole-9-carboxamide: 5-HT1A receptor agonists with various degrees of metabolic stability” (J Med Chem, 1995)
Calls of active or inactive are those of the source. The calls are words filed in the database; no cut-off is given here.

Legend:
D(2) dopamine receptor = D(2) dopamine receptor (Rattus norvegicus, UniProt P61169); test: Displacement of [3H]U-86170 from Dopamine receptor D2
Summary of the method: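 Competition binding at cloned D2 receptors expressed in CHO-K1 cells, using the agonist [3H]U86170 (62 Ci/mmol, 2 nM) against 11 dilutions of test compound. IC50 was fitted to a one-site model by nonlinear least squares. Ki was obtained with the Cheng–Prusoff equation.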

[1] = biological target: T1, 5-hydroxytryptamine receptor 1A (Rattus norvegicus, UniProt P19327); test: In vitro displacement of radioactively labeled ligand [3H]8-OH-DPAT from 5-hydroxytryptamine 1A receptor site in CHO cells; assay type: cell-based
T1 sequence (P19327 whole entry): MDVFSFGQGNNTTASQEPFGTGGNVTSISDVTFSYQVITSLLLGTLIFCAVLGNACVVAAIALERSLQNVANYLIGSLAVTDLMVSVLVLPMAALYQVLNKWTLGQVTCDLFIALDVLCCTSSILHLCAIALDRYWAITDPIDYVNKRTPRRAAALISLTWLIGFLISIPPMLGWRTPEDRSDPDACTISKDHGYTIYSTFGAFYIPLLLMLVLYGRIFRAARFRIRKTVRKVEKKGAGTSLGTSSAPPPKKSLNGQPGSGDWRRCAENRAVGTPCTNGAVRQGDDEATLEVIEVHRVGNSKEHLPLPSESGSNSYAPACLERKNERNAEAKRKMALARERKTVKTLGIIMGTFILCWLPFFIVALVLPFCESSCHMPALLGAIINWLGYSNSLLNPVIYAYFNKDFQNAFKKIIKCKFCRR

Rattus norvegicus [2] = species on record: Rattus norvegicus; test: (§1) In vitro metabolic stability of the test compound was evaluated after incubation in the presence of freshly isolated rat hepatocytes; assay type: functional, Hepatocyte; parameters: reference not given here
Summary of the method: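 Rat hepatocytes were isolated by modified collagenase perfusion and incubated as suspensions (5 million cells/mL) with each compound at three concentrations. Parent loss was followed by HPLC. Initial rates gave apparent Vmax and Km by direct linear plot, with CLint = Vmax/Km. Stability is expressed relative to a reference compound incubated at the same time.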

Rattus norvegicus [3] = test: postsynaptic effects was assessed by the increase in the locomotor activity (reversal of reserpine induced hypokinesia) during a 30 min period after subcutaneous administration using photocell motility meters at the dose of 12.5(mic roM/kg); assay type: ADME, organism-based; conditions: in vivo, sc, 0.5 h
Summary of the method: (§2)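 Reserpine 5 mg/kg sc was given 18 h before testing to male Sprague–Dawley rats. Test drug was given sc in the neck, and rats were placed singly in photocell motility meters. Accumulated counts were recorded over 30 min (mean, n = 4), with gross behaviour observed throughout. Student's t test was applied.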

Rattus norvegicus [4] = test: (§3) 5-HTP accumulation in limbic system was determined in vivo; assay type: functional
Summary of the method: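 Male Sprague–Dawley rats (200–300 g), pretreated with reserpine 5 mg/kg sc 18 h before. Test drug given sc. 5-HTP measured in limbic brain tissue by HPLC with electrochemical detection. Dose–response curves were built from four to six dose levels (n = 4) for each substance and brain area. ED50 reported in μmol/kg sc.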

Rattus norvegicus [5] = test: In vivo effects on DA (dopamine) synthesis in corps striatum was reported after subcutaneous administration to reserpinized rats; inactive at a dose of 100; assay type: functional, organism-based
Rattus norvegicus [6] = test: in vivo effects on DA (dopamine) synthesis in cortex was reported after subcutaneous administration to reserpinized rats; inactive at a dose of 100; assay type: functional, organism-based
Rattus norvegicus [7] = test: in vivo effects on DA (dopamine) synthesis in cortex was reported after subcutaneous administration to reserpinized rats; inactive at a dose of 50; assay type: functional, organism-based
Summary of the method: (§4)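 Male Sprague–Dawley rats (200–300 g) given reserpine 5 mg/kg sc 18 h before; compounds sc in neck region, 5 mL/kg. DOPA accumulation in striatum or cortex measured by HPLC with electrochemical detection.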

Rattus norvegicus [8] = test: postsynaptic effects was assessed by the increase in the locomotor activity (reversal of reserpine induced hypokinesia) during a 30 min period after subcutaneous administration using photocell motility meters at the dose of 50(micro M/kg); assay type: ADME, organism-based; conditions: in vivo, sc, 0.5 h; summary of the method: as §2
Rattus norvegicus [9] = test: In vivo effects on DA (dopamine) synthesis in corps striatum was reported after subcutaneous administration to reserpinized rats; inactive at a dose of 50; assay type: functional, organism-based; summary of the method: as §4
Rattus norvegicus [10] = test: as §3; assay type: functional; remark: listed apart in the source
Summary of the method: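 Male Sprague–Dawley rats (200–300 g) pretreated with reserpine 5 mg/kg sc 18 h beforehand; test drug given sc in neck, 5 mL/kg, neutral pH. 5-HTP in limbic system measured by HPLC with electrochemical detection.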

Rattus norvegicus [11] = species on record: Rattus norvegicus; test: as §1; assay type: ADME, Hepatocyte
Summary of the method: (§5)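 Rat hepatocytes were prepared by a modified collagenase perfusion method. Each compound was incubated at three concentrations in suspension at 5 million cells/mL. Initial rates were analysed by direct linear plot to give apparent Vmax and Km, and CLint = Vmax/Km. Rates were measured by HPLC and expressed relative to a reference compound incubated at the same time.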

Rattus norvegicus [12] = species on record: Rattus norvegicus; test: In vitro metabolic stability of the test compound was evaluated after incubation in the presence of freshly isolated rat hepatocytes; Metabolic stability NT = not tested; assay type: functional, Hepatocyte; summary of the method: as §5
Rattus norvegicus [13] = test: postsynaptic effects was assessed by the increase in the locomotor activity (reversal of reserpine induced hypokinesia) during a 30 min period after subcutaneous administration using photocell motility meters at dose of 12.5 (uM /kg); assay type: functional
Summary of the method: (§6)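 Male Sprague–Dawley rats got reserpine 5 mg/kg sc in the neck 18 h before testing. Compound was given sc in the neck (5 mL/kg), and rats were placed singly in photocell motility meters. Accumulated counts were recorded over 30 min, mean ± SEM, n = 4, with Student's t test against reserpinized controls. Testing ran 9 a.m.–1 p.m.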

Rattus norvegicus [14] = test: In vivo effects on DA (dopamine) synthesis in corps striatum was reported after subcutaneous administration to reserpinized rats; inactive at a dose of 12.5; assay type: functional, organism-based; summary of the method: as §4
Rattus norvegicus [15] = test: in vivo effects on DA (dopamine) synthesis in cortex was reported after subcutaneous administration to reserpinized rats; inactive at a dose of 12.5; assay type: functional, organism-based; summary of the method: as §4
Rattus norvegicus [16] = test: uM/kg); assay type: ADME, organism-based; conditions: in vivo; summary of the method: as §6
Rattus norvegicus [17] = test: In vivo effects on DA (dopamine) synthesis in corps striatum was reported after subcutaneous administration to reserpinized rats; inactive at a dose of 3.1; assay type: functional, organism-based
Rattus norvegicus [18] = test: postsynaptic effect was assessed by the increase in the locomotor activity (reversal of reserpine induced hypokinesia) during a 30 min period after subcutaneous administration using photocell motility meters at the dose of 3.1 uM/kg; assay type: ADME, organism-based; conditions: in vivo, sc, 0.5 h; summary of the method: as §2
Rattus norvegicus [19] = test: in vivo effects on DA (dopamine) synthesis in cortex was reported after subcutaneous administration to reserpinized rats; inactive at a dose of 3.1; assay type: functional, organism-based

Sequence of D(2) dopamine receptor (P61169 whole entry): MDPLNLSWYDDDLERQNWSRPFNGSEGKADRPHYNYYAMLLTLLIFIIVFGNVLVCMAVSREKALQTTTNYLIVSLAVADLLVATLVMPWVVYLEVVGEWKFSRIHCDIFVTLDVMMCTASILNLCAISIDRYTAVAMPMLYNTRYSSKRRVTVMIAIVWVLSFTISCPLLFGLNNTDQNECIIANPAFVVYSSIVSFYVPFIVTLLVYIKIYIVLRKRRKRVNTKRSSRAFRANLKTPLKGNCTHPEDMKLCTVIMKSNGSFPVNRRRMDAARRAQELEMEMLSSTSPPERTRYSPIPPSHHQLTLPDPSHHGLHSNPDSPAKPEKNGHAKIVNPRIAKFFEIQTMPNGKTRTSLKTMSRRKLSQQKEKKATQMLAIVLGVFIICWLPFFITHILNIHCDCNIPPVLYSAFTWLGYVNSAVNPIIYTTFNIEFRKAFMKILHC

Compound | Ki (D(2) dopamine receptor) | Ki [1] | Metabolic stability (Rattus norvegicus [2]) | also measured
CCCCN1CC[C@H]2c3c(Br)cccc3CC[C@H]21 | 75 nM | 45 nM |  | 
CN1CC[C@H]2c3c(Br)cccc3CC[C@H]21 | 41 nM | 24 nM |  | 
NC(=O)c1cccc2c1[C@@H]1CCN(CCCF)[C@@H]1CC2 | > 1000 nM | 3.9 nM | 0.68 | 
C=CCCN1CC[C@H]2c3c(cccc3C(N)=O)CC[C@H]21 | > 1000 nM | 82 nM | 0.33 | 
CCN1CC[C@H]2c3c(cccc3C(N)=O)CC[C@H]21 | > 1000 nM | 23 nM | 1.5 | Locomotor activity (Rattus norvegicus [3]): 13; ED50 (Rattus norvegicus [4]): 2 µmol/kg; ED50 (Rattus norvegicus [5]): inactive; ED50 (Rattus norvegicus [6]): inactive
C=CCCN1CC[C@H]2c3c(Br)cccc3CC[C@H]21 | 55 nM | 34 nM |  | 
ClCCCN1CC[C@H]2c3c(Br)cccc3CC[C@H]21 | 73 nM | 12 nM |  | 
CN1CC[C@H]2c3c(cccc3C(N)=O)CC[C@H]21 | > 1000 nM |  | 4.9 | ED50 (Rattus norvegicus [7]): inactive; Locomotor activity (Rattus norvegicus [8]): 23; ED50 (Rattus norvegicus [9]): inactive; ED50 (Rattus norvegicus [10]): 17.6 µmol/kg
CC(C)=CCN1CC[C@H]2c3c(Br)cccc3CC[C@H]21 | 18 nM | 266 nM |  | Metabolic stability (Rattus norvegicus [11]): 0.21
CC(C)CN1CC[C@H]2c3c(cccc3C(N)=O)CC[C@H]21 | > 1000 nM | 42 nM | 0.23 | 
CC(C)=CCN1CC[C@H]2c3c(cccc3C(N)=O)CC[C@H]21 | > 1000 nM | 271 nM |  | Metabolic stability (Rattus norvegicus [12]): 0
CCCN(CCC)C(=O)c1cccc2c1[C@@H]1CCN(CCC)[C@@H]1CC2 | > 1000 nM | 434 nM |  | 
C=CCN1CC[C@H]2c3c(Br)cccc3CC[C@H]21 | 3.2 nM | 1 nM |  | 
CCCN1CC[C@H]2c3c(cccc3C(=O)NCc3ccccc3)CC[C@H]21 | > 1000 nM | 22 nM | 0.16 | Locomotor activity (Rattus norvegicus [3]): 41; ED50 (Rattus norvegicus [7]): inactive; ED50 (Rattus norvegicus [9]): inactive; ED50 (Rattus norvegicus [10]): 7 µmol/kg
NC(=O)c1cccc2c1[C@@H]1CCN(CCCCl)[C@@H]1CC2 | > 1000 nM | 15 nM |  | Metabolic stability (Rattus norvegicus [11]): 0.22
C#CCN1CC[C@H]2c3c(cccc3C(N)=O)CC[C@H]21 | > 1000 nM | 48 nM | 0.37 | 
Brc1cccc2c1[C@@H]1CCN(CC3CC3)[C@@H]1CC2 | 119 nM | 4.7 nM |  | 
CCCN1CC[C@H]2c3c(cccc3C(N)=O)CC[C@H]21 | > 1630 nM | 1.9 nM | 1 | ED50 (Rattus norvegicus [7]): inactive; Locomotor activity (Rattus norvegicus [13]): 249; ED50 (Rattus norvegicus [9]): inactive; ED50 (Rattus norvegicus [10]): 0.28 µmol/kg
COCCN1CC[C@H]2c3c(cccc3C(N)=O)CC[C@H]21 | > 1000 nM | 129 nM | 0.58 | 
C=CCNC(=O)c1cccc2c1[C@@H]1CCN(CCC)[C@@H]1CC2 | > 1000 nM | 2.2 nM | 0.4 | ED50 (Rattus norvegicus [7]): inactive; Locomotor activity (Rattus norvegicus [8]): 82; ED50 (Rattus norvegicus [9]): inactive; ED50 (Rattus norvegicus [10]): 0.8 µmol/kg
CCN1CC[C@H]2c3c(Br)cccc3CC[C@H]21 | 34 nM | 11 nM |  | 
C=CCN1CC[C@H]2c3c(cccc3C(N)=O)CC[C@H]21 | > 1000 nM | 1.5 nM | 1 | ED50 (Rattus norvegicus [14]): inactive; ED50 (Rattus norvegicus [15]): inactive; Locomotor activity (Rattus norvegicus [16]): 215; ED50 (Rattus norvegicus [10]): 0.04 µmol/kg
CCCCN1CC[C@H]2c3c(cccc3C(N)=O)CC[C@H]21 | > 1000 nM | 83 nM | 0.3 | 
FCCCN1CC[C@H]2c3c(Br)cccc3CC[C@H]21 | 47 nM | 4.7 nM |  | 
NC(=O)c1cccc2c1[C@@H]1CCN(CC3CC3)[C@@H]1CC2 | > 1000 nM | 8.3 nM | 0.5 | ED50 (Rattus norvegicus [7]): inactive; Locomotor activity (Rattus norvegicus [8]): 32; ED50 (Rattus norvegicus [9]): inactive; ED50 (Rattus norvegicus [10]): 1 µmol/kg
CCCN1CC[C@H]2c3c(cccc3C(=O)C(C)C)CC[C@H]21 | 62 nM | 1.2 nM | 0.8 | ED50 (Rattus norvegicus [17]): inactive; ED50 (Rattus norvegicus [4]): 0.025 µmol/kg; Locomotor activity (Rattus norvegicus [18]): 450; ED50 (Rattus norvegicus [19]): inactive
COCCN1CC[C@H]2c3c(Br)cccc3CC[C@H]21 | 252 nM | 97 nM |  | 
